A word on the LD50: it is the dose expected to kill half of the subjects tested. A lower LD50 goes with greater toxicity. One may read the AUC as concentration integrated over time. What is called Kp is tissue or fluid exposure divided by exposure in the circulation. For orientation: IC50 means the concentration that gives 50% inhibition.

One data set concerns HepG2 cells. Kind of data set: Cell apoptosis, Annexin V-FITC/PI flow cytometry. In kind it is cell-based, human. Conditions: 24 hours. Summed up:
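HepG2 cells grown in high-glucose DMEM with 10% FBS and 1% antibiotics at 37°C, 5% CO2. Seeded at 2×10^5 cells/mL and incubated 24 h. Then exposed 24 h to nanoparticle suspension or drug solution at 1.2, 5 and 20 μg/mL RBG-equivalent, with 5-fluorouracil 20 μg/mL as control. Cells washed in cold PBS and stained with Annexin V-FITC/PI in binding buffer, 15 min at room temperature, then read by flow cytometry.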
Background: A flow cytometer gives signals particle by particle.

Another data set can be described thus: LD50. Set-up: species or system mice. Conditions: male, Kunming, mouse, in vivo, iv.
Data set [1] is described as follows: In vivo RBG concentrations in plasma and organs, liver-targeting indexes. Conditions: for AUC: iv. Set-up: species or system Kunming mice. The procedure, abridged:
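Male Kunming mice, 6 weeks, about 20.9 g, fasted overnight. Single tail-vein dose of 2 mg/kg RBG-equivalent, given as sonicated nanoparticle suspension or as solution, both in 20% PEG400/saline. Ten mice per group sampled at 0.08–24 h: cardiac blood, liver, heart, spleen, lung and kidney. RBG measured by RP-HPLC. AUC0–24 h by trapezoid method. Re is the AUC ratio of formulation to solution; Te is the liver AUC over the non-target organ AUC.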

Data set [2] in a line: In vivo therapeutic effect in HCa-F solid tumor-bearing mice. To be noted: male, mouse, tumor, intravenous, 2 mg/kg. The procedure, abridged: (§1)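 Male mice, 6 weeks, implanted subcutaneously in the right axilla with washed HCa-F ascites cells (2.0–2.3×10^7 cells/mL, 0.01 mL/g). At a longest tumour diameter of about 14–16 mm, mice randomised to six groups of eight. Dosing 2 mg/kg RBG-equivalent (5-fluorouracil 2 mg/kg) by tail vein, daily for 7 days, in 20% PEG400/saline vehicle. Volume V=a²×b/2 measured before and after dosing. Tumours weighed; IR from mean weights versus vehicle control. Tumour RBG measured in saline homogenates.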

A further data set relates to HCa-F cells. Described as above. To be noted: for IR (tumor growth inhibition rate) / Number of natural deaths / Tumor weight / Volume growth (incremental tumor volume): 2 mg/kg iv once per day for 7 days; for IR (tumor growth inhibition rate): by tumor weight; for Number of natural deaths: eight mice per group; for Tumor weight / Volume growth (incremental tumor volume): n=8. The procedure, abridged: as §1

The next data set is described as follows: In vitro drug release. Type of data set: physicochemical. Conditions: raw RBG.
The subject of data set [3] is various malignant tumors, such as human hepatocellular carcinoma cells (Bel7402) and human cervical carcinoma cells (HeLa). Conditions: e.g. Bel7402, HeLa; cited from earlier work.

Take `C[C@]12CC[C@H](O)C[C@H]1CC[C@@H]1[C@@H]2CC[C@]2(C)[C@@H](c3ccc(=O)oc3)C[C@H]3O[C@]132` [RS, Resibufogenin]: the “Cell ratio, apoptotic cells” value with HepG2 cells (1.2 μg/mL) worked out at 21.8±1.5%; with HepG2 cells (5 μg/mL) it was 33.6±1.6 %; in the data set with HepG2 cells (20 μg/mL), 45.4±1.7 %. Further, the figures for the “Cell ratio, necrotic cells” value with HepG2 cells (1.2 μg/mL), in the data set with HepG2 cells (5 μg/mL) and with HepG2 cells (20 μg/mL) were 1.6±0.8%, 0.6±0.5% and 0.4±0.4%, respectively. For the same molecule, the “Cell ratio, survival cells” value in the data set with HepG2 cells (1.2 μg/mL) is given as 76.6±2.2%; in the data set with HepG2 cells (5 μg/mL) it was 65.8±2.7%; in the data set with HepG2 cells (20 μg/mL), 54.2±1.9%. The molecule further registered an LD50 in the data set “LD50” of 18.9 mg/kg. Further, the “Te (targeting efficiency), liver versus heart” value in data set [1] (AUC liver / AUC heart) is recorded as 0.6. Further, the “Te (targeting efficiency), liver versus kidney” value in data set [1] (AUC liver / AUC kidney) worked out at 0.8. Further, the “Te (targeting efficiency), liver versus lung” value in data set [1] (AUC liver / AUC lung) was 0.8. The “Te (targeting efficiency), liver versus spleen” value in data set [1] (AUC liver / AUC spleen) worked out at 1.0. Besides, in data set [1] (liver versus plasma and other organs), the “Te (targeting efficiency), overall statement” value is reported as < 1. The AUC was determined as 3700 ± 900 ng·h/mL in data set [1] (male, Kunming, mouse, heart, 2 mg/kg); 2700 ± 1000 ng·h/mL in data set [1] (male, Kunming, mouse, kidney, 2 mg/kg); 2100 ± 900 ng·h/mL in data set [1] (male, Kunming, mouse, liver, 2 mg/kg); 2500 ± 800 ng·h/mL in data set [1] (male, Kunming, mouse, lung, 2 mg/kg); 18600 ± 2100 ng·h/mL in data set [1] (male, Kunming, mouse, plasma, 2 mg/kg); 2200 ± 600 ng·h/mL in data set [1] (male, Kunming, mouse, spleen, 2 mg/kg). This molecule also gave a Kp in data set [1] (male, Kunming, mouse, liver/plasma, intravenous, 2 mg/kg) of 0.1. Further, the “Retention (slow release) time of RBG in liver” value in data set [1] (mice, iv 2 mg/kg RBG) amounted to 1 h. The concentration at 7 days in data set [2] stood at 50 ± 20 ng/g. Further, the “IR (tumor growth inhibition rate)” value with HCa-F cells is recorded as 31.60%. In addition, the “Number of natural deaths” value in the data set with HCa-F cells was found to be 2. Also, the Tumor weight in the data set with HCa-F cells is 3.55 ± 0.71 g. The “Volume growth (incremental tumor volume)” value in the data set with HCa-F cells was found to be 3.16±0.78 cm^3. Moreover, the MRBG in tumor in the data set on HCa-F cells (after 7 days of administration, n=6) was 0.19 ± 0.08 µg.

As for `C[C@]12CC[C@H](O)C[C@H]1CC[C@@H]1[C@@H]2CC[C@]2(C)[C@@H](c3ccc(=O)oc3)C[C@H]3O[C@]132` [RBG, Resibufogenin], in the data set “In vitro drug release”, the “Release in the first 2 days” value came out at 98.78%. Moreover, the IC50 in data set [3] is 1 to 50 nM.

`O=c1[nH]cc(F)c(=O)[nH]1` [FS, 5-fluorouracil]: in the data set with HepG2 cells (20 μg/mL), the “Cell ratio, apoptotic cells” value amounted to 14.2±1.2%; the “Cell ratio, necrotic cells” value is listed as 22.3±1.6%; the “Cell ratio, survival cells” value stood at 63.5±2.0%. In the data set on HCa-F cells, the “IR (tumor growth inhibition rate)” value stood at 37.19%, the “Number of natural deaths” value amounted to 1, the Tumor weight came out at 3.26 ± 0.74 g and the “Volume growth (incremental tumor volume)” value is on record as 3.05±0.72 ^* cm^3.

Source of the values: paper PMC4734807 (International Journal of Nanomedicine, 2016).
